# Measured values from different studies.
# Target: Vascular endothelial growth factor receptor 2 (KDR, Homo sapiens, UniProt P35968)
SMILES,read-out,action,technique,tested at,measurement,result
CS(=O)(=O)NCC[C@H](NC(=O)c1cncc2c1cnn2-c1ccc(F)cc1)c1ccnc(S(C)(=O)=O)c1,cell-free assay,,competition with immobilised ligand,1 µM,remaining binding,100%
COc1ccc(NC(=O)c2c(Nc3ccccc3)sc(C#N)c2NC(=O)CNc2ccc([N+](=O)[O-])cc2)cc1,enzyme activity,inhibitor,,10 nM,remaining activity,98%
Nc1ncnc2occ(-c3ccc(NC(=O)Nc4cc(C(F)(F)F)ccc4F)cc3)c12,cell-free assay,,,20 µM,remaining signal,0%
COc1ccc(NC(=O)c2c(Nc3ccccc3)sc(C#N)c2NC(=O)CNc2ccc(Cl)cc2)cc1,enzyme activity,inhibitor,,0.1 µM,remaining activity,61.3%
O=C1Nc2ccc(Cl)cc2C1=Cc1cc(Cl)c(O)c(Cl)c1,cell-free assay,,,0.5 µM,remaining signal,86.1%
C[C@H](c1cccc(C#N)c1)n1cc(Cl)cc(C(N)=O)c1=N,cell-free assay,,competition with immobilised ligand,1 µM,remaining binding,88%
COc1ccc(NC(=O)c2c(Nc3ccccc3)sc(C#N)c2NC(=O)CNc2ccc(Br)cc2)cc1,enzyme activity,inhibitor,,10 nM,remaining activity,93%
Cc1ccc(C(=O)NCc2ccsc2)cc1C#Cc1cn(C(C)C)c2ncnc(N)c12,enzyme activity,inhibitor,,1 µM,activity vs control,0%
FC(F)(F)c1ccc2c(c1)nc(-c1cccnc1)n2C1CC1,cell-free assay,,competition with immobilised ligand,1 µM,remaining binding,100%
COc1ccc(NC(=O)c2c(Nc3ccccc3)sc(C(=O)NN=Cc3ccc(OC)c(O)c3)c2NC(C)=O)cc1,enzyme activity,inhibitor,,10 µM,remaining activity,46.1%
CNC(=O)c1cc2c(Oc3ccc(NC(=O)C4(C(=O)Nc5ccc(F)cc5)CC4)cc3)ccnc2cc1OC,enzyme activity,inhibitor,radiometric,1 µM,inhibition,82%
CN(C)C1CCN(CC#Cc2nn(C3CCCC3)c3nc(NCc4ccccc4)ncc23)C1 (stereo not drawn),enzyme activity,inhibitor,FRET,0.1 µM,inhibition,12%
COc1cc2c(N3CCN(C(=O)Nc4ccc(OC(C)C)cc4)CC3)ncnc2cc1OCCCN1CCCCC1,cell-free assay,,,0.5 µM,remaining signal,106%
CS(=O)(=O)Nc1cccc(-c2csc(NC(=O)CSc3nc4nccnc4c(=O)n3CCc3ccccc3)n2)c1,enzyme activity,inhibitor,,10 µM,inhibition,0%
Cc1[nH]c(/C=C2\C(=O)Nc3ccc(F)cc32)c(C)c1C(=O)N[C@H]1CCN(C(=O)N(C)C)C1,enzyme activity,inhibitor,,1 µM,remaining activity,9%
CC(=O)N1CCC(c2ccc(C(=O)NC3=NCCN3)cc2C(F)(F)F)CC1,cell-free assay,,competition with immobilised ligand,1 µM,remaining binding,80%
C[S+]([O-])c1ccc(-c2nc(-c3ccncc3)c(-c3ccc(F)cc3)[nH]2)cc1 (stereo not drawn),cell-free assay,,,0.5 µM,remaining signal,99.2%
COc1ccc(NC(=O)c2c(Nc3ccccc3)sc(C(=O)NN=Cc3cc(OC)c(OC)c(OC)c3)c2NC(C)=O)cc1,enzyme activity,inhibitor,,10 µM,remaining activity,71.1%
